ABCB1 inh = inhibitors of human ABCB1 transporter, ABCG2 counter-screen | P08183 | CCRF-Adr cells, JC-1 efflux, flow cytometry | inhibition, % at 6.6 µM | 190,000 compounds, 0.067% hits | AID 1326; in the data active = inhibition above about 40%;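 also: 0% = vehicle and 100% = reference inhibitor; higher value means more JC-1 retained so stronger ABCB1 efflux block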
Target sequence (P08183 whole entry, looked up): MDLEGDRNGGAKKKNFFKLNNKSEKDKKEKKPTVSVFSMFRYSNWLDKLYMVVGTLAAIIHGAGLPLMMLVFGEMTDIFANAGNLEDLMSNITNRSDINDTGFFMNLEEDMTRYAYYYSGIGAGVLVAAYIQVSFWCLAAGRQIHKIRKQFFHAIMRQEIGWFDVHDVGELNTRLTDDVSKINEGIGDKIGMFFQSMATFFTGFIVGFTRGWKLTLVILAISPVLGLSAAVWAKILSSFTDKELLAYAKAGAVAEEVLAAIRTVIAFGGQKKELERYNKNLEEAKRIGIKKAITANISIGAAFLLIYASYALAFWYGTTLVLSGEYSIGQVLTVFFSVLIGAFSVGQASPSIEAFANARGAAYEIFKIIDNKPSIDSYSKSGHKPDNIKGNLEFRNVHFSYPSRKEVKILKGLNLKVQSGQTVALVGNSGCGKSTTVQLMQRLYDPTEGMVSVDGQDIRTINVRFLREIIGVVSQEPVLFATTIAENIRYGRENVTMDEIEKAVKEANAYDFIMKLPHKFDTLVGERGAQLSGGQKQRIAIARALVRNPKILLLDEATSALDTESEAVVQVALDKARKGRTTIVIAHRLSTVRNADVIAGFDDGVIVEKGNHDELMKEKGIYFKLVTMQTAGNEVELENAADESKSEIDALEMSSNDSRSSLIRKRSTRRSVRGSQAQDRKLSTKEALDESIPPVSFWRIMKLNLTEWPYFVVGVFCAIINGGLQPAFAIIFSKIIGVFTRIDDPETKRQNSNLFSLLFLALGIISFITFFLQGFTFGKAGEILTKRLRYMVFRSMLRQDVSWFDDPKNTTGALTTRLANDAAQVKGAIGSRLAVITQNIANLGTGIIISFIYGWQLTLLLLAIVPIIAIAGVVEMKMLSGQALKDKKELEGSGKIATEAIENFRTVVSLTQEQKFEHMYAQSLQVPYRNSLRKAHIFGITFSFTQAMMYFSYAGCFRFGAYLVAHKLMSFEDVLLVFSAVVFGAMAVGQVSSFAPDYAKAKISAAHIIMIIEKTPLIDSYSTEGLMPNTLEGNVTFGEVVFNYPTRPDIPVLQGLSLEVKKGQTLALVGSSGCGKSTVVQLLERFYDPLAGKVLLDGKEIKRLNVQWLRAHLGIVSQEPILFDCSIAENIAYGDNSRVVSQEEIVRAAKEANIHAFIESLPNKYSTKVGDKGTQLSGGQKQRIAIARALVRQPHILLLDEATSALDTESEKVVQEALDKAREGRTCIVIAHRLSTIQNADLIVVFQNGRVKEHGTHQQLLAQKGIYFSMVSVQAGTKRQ
Lmaj promast = reduces viability of Leishmania major promastigotes. resazurin fluorescence viability. inhibition, % at 10 µM. 200,000 compounds, 9% hits. AID 1063; in the data active = inhibition above about 50%;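 also: promastigotes grown with compound for 44 hours at 28 °C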
ABCG2 inh = inhibitors of human ABCG2 transporter, ABCB1 counter-screen; IgMXP3 cells, JC-1 efflux, flow cytometry; inhibition, % at 6.6 µM; 190,000 compounds, 0.1% hits;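 active = inhibition above 80%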;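 also: 0% = DMSO and 100% = nicardipine control wells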
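test system = two drug-resistant human cell lines, ABCG2 and ABCB1 | amount = 3 million cells/mL final, two lines in 1:1 ratio | reagent = JC-1 transporter substrate | doses = one concentration, 6.6 µM final | incubation = 10 min at 25 °C | signal = flow cytometric JC-1 green MFI at 530 nm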
WT yeast gro inh = growth inhibition of WT yeast, mitochondrial fusion screen | inhibition, % at 10 µM | 190,000 compounds, 2.1% hits | AID 1362 | mitochondrial fusion phenotypic screen, WT strain; in the data active = inhibition above about 58%; tested in S. cerevisiae
RAM inhibit = blocks the yeast RAM network | inhibition, % at 50 µM | 190,000 compounds, 1.8% hits | S. cerevisiae dse1pr::URA3 reporter, 5-FOA growth OD615, 2 d; analog-sensitive cbk1-as2 kinase mutant strain | AID 868;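 active = inhibition above a set limit, 3 SD over mean compound inhibition, cut at about 8.4% in these data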;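 also: 0% = DMSO-only wells with no growth and 100% = 10 µM 1-NA-PP1 full growth; inhibition rescues growth on 5-FOA so higher OD means more RAM inhibition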
Active calls of the source: *; x = not tested or not shown. Hits are enriched below; roughly 12% of the tested compounds scored in any of these assays.

SMILES	ABCB1 inh	Lmaj promast	ABCG2 inh	WT yeast gro inh	RAM inhibit
O=C1NC(=O)C(=Cc2ccc(-c3cc(Cl)ccc3[N+](=O)[O-])o2)C(=O)N1	-1.8	64.3*	-5.6	-9.7	1.2
O=C1C2CCN(CC2)[C@@H]1Cc1ccc2ccccc2c1O	0.7	99.2*	3.9	11.3	1.4
O=C(c1cc(F)ccc1F)C1CCCN(Cc2ccc3nonc3c2)C1 (centres undefined)	0.0	86.5*	2.7	21.3	1.9
Cc1ccc(N2C(=O)NC(=O)/C(=C/c3cnn(-c4ccc(C)cc4)c3)C2=O)cc1	-0.7	84.7*	-3.9	-7.1	6.2
O=C1CN=C(c2ccc(Br)cc2)c2c(sc3c2CCCC3)N1CCN1CCCCC1	0.9	39.0	-0.6	39.6	-0.1
O=c1[nH]c(=S)[nH]c(O)c1N=Nc1ccc2c(c1)OCO2	-0.5	19.9	-0.5	8.2	10.0*
CCN1CCN(Cc2ccc(C)cc2)CC1	0.1	0.5	-0.1	4.2	1.3
O=P(Nc1cccc(Cl)c1)(Oc1ccccc1)Oc1ccccc1	1.0	14.5	8.0	79.3*	5.3
CCN(CC)C(=O)c1ccc(NC(=O)Nc2ccccc2F)cc1	0.5	-3.1	8.0	79.1	3.2
O=C(CCl)NCC1CCCO1 (centres undefined)	0.3	-15.0	3.9	-5.4	0.6
O=C(COc1ccccc1)N1CCN(Cc2c[nH]c3ccccc23)CC1	0.1	-5.6	-0.1	-6.7	2.0
c1cc2c(cc1CCNC1C3CC4CC(C3)CC1C4)OCO2 (centres undefined)	0.9	86.5*	0.4	-3.5	0.2
CC1CCC(C(C)C)C(OC(=O)COC(=O)c2ccccc2N)C1 (centres undefined)	0.4	55.0*	1.5	60.0*	5.2
N#CSCC(=O)N1c2ccccc2CCc2ccccc21	2.5	96.4*	13.3	0.8	1.0
CCC(=O)N1CC(=O)Nc2ccc(Br)cc2C1c1ccccc1 (centres undefined)	0.3	0.5	5.2	-11.7	4.9
COc1ccc(OC)c(CN2CCN(C(=O)COc3cccc(C)c3)CC2)c1	1.2	2.3	34.7	-8.3	2.2
CCOc1ccc([N+](=O)[O-])cc1CNCCc1ccccc1	0.5	96.5*	1.0	-9.6	0.3
CN1C(=O)C(Cc2cccc3ccccc23)C(=O)N(C)C1=O	0.2	-5.2	0.9	7.5	1.6
COc1ccc(-c2[nH]ncc2CNC(C)Cc2cccc(C)n2)cc1F (centres undefined)	1.5	1.2	0.2	7.6	1.2
CN(C)c1ccc(N=Cc2c(O)n(CCC3=CCCCC3)c(=O)[nH]c2=O)cc1	1.4	6.3	11.4	0.5	0.8
NS(=O)(=O)c1ccc(N2CCNCC2)cc1	0.7	-3.2	2.8	-7.0	1.4
c1ccc2c(CCNCc3ccc4c(c3)OCO4)c[nH]c2c1	0.7	77.4*	11.6	13.2	2.6
CCCCCCN=Cc1c(O)n(C)c(=O)n(C)c1=O	0.3	-7.2	2.2	1.2	0.0
CN1C2CCC1CC(OC(=O)c1ccc(Cl)cc1)C2 (centres undefined)	-0.8	97.2*	-3.3	-4.6	-0.9
O=C1NC(=O)C(=Cc2cc3c(cc2[N+](=O)[O-])OCO3)C(=O)N1	-0.2	1.2	-1.0	-3.3	4.1
SMILES	ABCB1 inh	Lmaj promast	ABCG2 inh	WT yeast gro inh	RAM inhibit
CC1CCC(NCCc2ccc3c(c2)OCO3)CC1 (centres undefined)	0.4	92.6*	2.6	-1.5	-0.3
O=c1[nH]c(=O)n(CCC2=CCCCC2)c(O)c1C=NC1CCN(Cc2ccccc2)CC1	0.6	83.0*	0.8	13.0	0.9
O=P(O)(Oc1ccccc1)OC(c1ccccc1)C(F)(F)C(F)(F)F (centres undefined)	1.1	-4.2	3.2	-8.6	1.6
O=C(Cc1ccccc1)N1CCN(C2CCCC2)CC1	-0.2	-0.8	-3.7	2.3	-0.5
CC1=NN(Cc2c[nH]c3ccccc23)C(C)(C)C1	0.4	4.6	-1.9	6.9	0.9
O=C(NC1CONC1=O)OCC(Cl)(Cl)Cl (centres undefined)	-0.1	-2.1	-0.1	-0.2	2.3
CC(=O)NC1C(OC(=O)Cc2ccccc2)OC(COC(C)=O)C(OC(C)=O)C1OC(C)=O (centres undefined)	0.1	-1.7	0.3	12.2	0.6
COc1ccc(CCC(C)NCCc2ccccc2)cc1 (centres undefined)	0.5	88.5*	0.7	-1.6	2.0
Cc1cc(C)cc(NC2=NCCCS2)c1	0.0	25.1	-0.4	2.4	-0.2
CNS(=O)(=O)c1ccc(N=Cc2c(O)n(-c3cccc(C)c3)c(=O)[nH]c2=O)cc1	-0.1	-3.2	0.0	-3.0	1.2
CCn1c(C)c(C(=O)O)c2cc(OC)ccc21	0.2	-3.9	16.7	1.0	2.3
Cc1ccc(N=C(N(C)C)P(=O)(N(C)C)N(C)C)cc1	1.1	-3.7	1.4	6.7	-0.4
O=c1[nH]c(=O)n(CCC2=CCCCC2)c(O)c1/C=N/Nc1ccccc1	-0.2	80.5*	-0.2	21.4	2.5
CCN(CC)c1ccc(N=Cc2c(O)n(-c3ccc(Cl)cc3)c(=O)[nH]c2=O)cc1	-0.1	2.0	0.0	16.6	11.2*
COc1ccc(OCC(=O)N2CCN(C3CCC(c4ccccc4)CC3)CC2)cc1 (centres undefined)	0.9	59.9*	1.3	-39.2	-0.6
O=c1c2ccccc2nc(-c2ccco2)n1-c1nccs1	0.2	-3.8	2.3	7.4	2.6
O=C1NC(=O)N(CCNc2ncc(C(F)(F)F)cc2Cl)C(=O)C1Cc1ccc(Cl)cc1 (centres undefined)	-0.1	-7.8	-0.6	-6.4	4.8
O=C(N/N=C/C1C(=O)NC(=S)N(c2ccccc2)C1=O)c1cc(Br)c(O)c(Br)c1 (centres undefined)	-0.3	-4.9	-0.7	-0.5	1.9
O=C(COc1ccc2ccccc2c1)N1CCN(C2CCN(Cc3ccccc3)CC2)CC1	0.8	92.2*	1.4	2.9	1.3
CCCC(=O)NC(Oc1ccc(C(C)=O)cc1)C(Cl)(Cl)Cl (centres undefined)	0.4	-5.0	0.0	12.1	-0.2
Cc1c(N=Nc2c(O)n(C)c(=O)n(C)c2=O)c(=O)n(-c2ccccc2)n1C	1.6	-6.4	7.8	4.8	2.3
O=C(c1c[nH]c2ccc(S(=O)(=O)N3CCC4(CC3)OCCO4)cc2c1=O)N1CCC2(CC1)OCCO2	1.3	-10.3	5.0	7.5	0.8
CCOc1ccc(C(=O)OC2CC3CCC(C2)N3C)cc1 (centres undefined)	0.7	72.4*	1.0	12.7	-1.3
CCN1CCN(C(=O)Cc2c(C)n(C(=O)c3ccc(Cl)cc3)c3ccc(OC)cc23)CC1	1.4	98.3*	1.9	7.8	-1.0
O=c1[nH]c(=O)n(-c2ccc(F)cc2)c(O)c1C=Nc1ccccc1N1CCCC1	2.6	-3.5	8.6	8.1	3.0

Bioassay records as filed in PubChem BioAssay.
